# pPAFAH inh: pPAFAH (human) enzyme inhibition; recombinant pPAFAH, FP-rhodamine probe fluorescence polarization; inhibition, % at 3.39 µM; 1.5% of 330,000 active;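 active = inhibition above the mean inhibition across the screen plus 3 SD, cut at about 25% in these data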;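 also: inhibitors block binding of the rhodamine activity-based probe so polarization drops; 0% = enzyme with DMSO and 100% = wells lacking pPAFAH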
# Target sequence (Q13093 whole entry, looked up): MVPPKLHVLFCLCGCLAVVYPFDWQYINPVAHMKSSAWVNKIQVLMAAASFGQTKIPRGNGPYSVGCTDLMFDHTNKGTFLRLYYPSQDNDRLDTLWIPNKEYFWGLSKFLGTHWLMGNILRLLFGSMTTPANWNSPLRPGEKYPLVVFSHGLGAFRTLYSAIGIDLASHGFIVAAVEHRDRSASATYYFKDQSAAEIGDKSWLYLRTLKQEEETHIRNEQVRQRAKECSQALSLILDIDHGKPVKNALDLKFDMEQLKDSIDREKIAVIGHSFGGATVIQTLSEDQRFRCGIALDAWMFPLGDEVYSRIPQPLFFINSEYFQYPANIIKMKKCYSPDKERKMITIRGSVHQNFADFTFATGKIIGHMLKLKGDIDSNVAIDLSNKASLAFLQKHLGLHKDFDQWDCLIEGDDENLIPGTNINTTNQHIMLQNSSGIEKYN
# GRIN3A LBD mod: NR3A (human) ligand-binding domain modulation; 2.5% of 340,000 active; Tm shift relative to glycine control, % at 25 µM; AID 1259313; NR3A LBD differential scanning fluorimetry, Tm shift; 0% = protein alone, 100% = glycine-bound protein;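 active = melting temperature shift of at least 10% of the positive control shift, at one fixed dose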
# PAFAH2 FP inh: PAFAH2 (human) inhibition; Q99487; recombinant PAFAH2, FP-rhodamine activity probe, fluorescence polarization; inhibition, % at 3.39 µM; 0.99% of 340,000 active;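 active = inhibition above the mean over all tested compounds plus 3 SD, cut at about 30% in these data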;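 also: inhibitors block probe labeling of enzyme so polarization drops; 0% = enzyme with DMSO and 100% = wells lacking PAFAH2 protein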
# PAFAH1B3 FP inh: blocks human PAF acetylhydrolase 1B catalytic subunit 3 | Q15102 | recombinant PAFAH1B3, FP-rhodamine probe, fluorescence polarization | inhibition, % at 3.39 µM | 0.28% of 340,000 active | AID 492972;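 active = inhibition above the screen-wide average of all tested compounds plus 3 SD, cut at about 25% in these data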;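 also: 0% = enzyme with DMSO only and 100% = wells lacking PAFAH1B3 protein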
# Target sequence (Q15102 whole entry, looked up): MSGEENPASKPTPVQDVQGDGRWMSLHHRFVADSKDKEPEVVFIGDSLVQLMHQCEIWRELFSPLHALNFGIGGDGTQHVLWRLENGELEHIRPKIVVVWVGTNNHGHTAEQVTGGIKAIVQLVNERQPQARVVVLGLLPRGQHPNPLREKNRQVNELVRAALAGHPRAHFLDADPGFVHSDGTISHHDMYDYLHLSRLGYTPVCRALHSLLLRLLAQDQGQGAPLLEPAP
# PAFAH1B2 FP inh: inhibitors of human PAFAH1B2. 1.2% of 340,000 active. inhibition, % at 3.39 µM. recombinant PAFAH1B2, FP-rhodamine activity probe, fluorescence polarization. P68402;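 active = inhibition above the mean of all tested compounds plus 3 SD, cut at about 24% in these data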;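 also: 0% = enzyme with DMSO and 100% = wells lacking PAFAH1B2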
# UCH37 DUB inh: inhibitors of human deubiquitinating enzyme UCH37 | 0.33% of 330,000 active | purified proteasome/UCH37, Ub-AMC cleavage fluorescence | Q9Y5K5 | inhibition, % (test concentration not listed) | AID 588478;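 active = mean inhibition over replicate wells above about 20%, limit read from the data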;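 also: 0% = compound-free wells with enzyme and 100% = wells lacking proteasome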
#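 Reagent: Ub-AMC substrate; assay system: Proteasome-associated human UCH37 deubiquitinase; controls: no-proteasome and no-compound wells; read-out: % inhibition of Ub-AMC cleavage fluorescence; timing: 30 min preincubation with enzyme, 25 min cleavage at room temperature; signal: AMC fluorescence from Ub-AMC cleavage, excitation 355 nm, emission 460 nm; buffer or medium: Tris-HCl pH 7.4 plus ovalbumin, ATP-MgCl2, DTT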
# * hit, by the source's call; . = no result given. The list is not random: actives were taken first. Their share in the collection is about 4.8%.
SMILES,pPAFAH inh,GRIN3A LBD mod,PAFAH2 FP inh,PAFAH1B3 FP inh,PAFAH1B2 FP inh,UCH37 DUB inh
CN(C)S(=O)(=O)c1cccc(NC(=S)NC(=O)c2ccco2)c1,.,2.2,1.4,4.4,-1.0,-0.6
COc1ccc(S(=O)(=O)N2CCCCC2)cc1N(C)S(=O)(=O)c1ccccc1,-8.6,-1.1,3.1,8.1,0.3,1.4
CC1(C)CC2CC(C)(CN2C(=O)CN2C(=O)c3ccccc3C2=O)C1 (stereo not given),4.7,1.0,-7.9,3.9,24.2*,2.3
O=[N+]([O-])c1cc(Cc2ccccc2)cc(C=Nc2ccc(N3CCOCC3)cc2)c1O,34.1*,-20.1,4.9,7.6,25.1*,0.8
O=C(CSc1n[nH]c(-c2ccncc2)n1)Nc1ccccc1,4.2,27.4*,1.0,-0.7,-2.4,2.5
COc1ccc(CC(C)=NNc2nc(C)cc(=O)[nH]2)cc1,.,.,.,.,.,0.6
Cc1cc(C)c(CSc2ncc(-c3ccc([N+](=O)[O-])cc3)[nH]2)c(C)c1,2.4,12.1*,-4.9,0.5,2.5,1.2
O=C(NNC(=O)c1cccs1)c1ccc(Br)cc1,6.1,-2.3,-4.4,3.6,1.1,1.3
O=C(COC(=O)CCc1c[nH]c2ccccc12)Nc1ccccc1,.,1.3,4.6,1.2,4.5,0.7
CC12CCC(CC1=NNC(=O)COc1ccccc1Cl)C2(C)C (stereo not given),.,.,.,.,.,4.2
Cc1cc2oc(C(=O)Nc3ccc(S(=O)(=O)Nc4nccs4)cc3)cc(=O)c2cc1Cl,17.5,17.4*,2.8,-5.0,-4.5,3.8
O=C1C(Nc2ccccc2)=C(N2CCCCC2)C(=O)c2ccccc21,4.6,-1.8,36.8*,59.6*,17.2,7.2
CCOc1cc(C(N)=O)cc(OCC)c1OCC,1.1,1.4,-0.6,8.2,0.1,2.7
O=C1C2C(C(=O)N1N=Cc1ccco1)C1C=CC2C12CC2 (stereo not given),.,.,.,.,.,5.3
COCCCNC(=O)c1ccc2c(=O)n(Cc3ccc4c(c3)OCO4)c(=S)[nH]c2c1,3.2,11.7*,-7.7,3.1,3.6,1.5
CN(C)c1ccc(C(=O)OCC(=O)Nc2cccc(S(=O)(=O)N3CCCC3)c2)cc1,26.9*,-7.1,85.5*,3.1,5.3,1.4
O=C(Nc1ccc2c(c1)C(=O)c1ccccc1-2)c1ccccc1,.,17.7*,4.7,6.1,-0.4,6.7
COc1ccc(NS(=O)(=O)c2cc(NC(=O)/C=C/c3cccs3)ccc2N2CCOCC2)cc1,-9.9,30.1*,-43.9,-18.7,-4.9,2.0
CN1C(=O)C(=C2CCCCCC2)SC1=S,2.9,0.8,-2.2,6.6,5.5,-2.0
Cc1ccc(NC(=O)Nc2cc(C(F)(F)F)c[nH]c2=O)cc1,2.5,23.7*,1.9,8.2,10.0,-0.3
Clc1ccc(CON=C2CCCc3nonc32)c(Cl)c1,.,.,.,.,.,0.6
Cc1ccc(NC(=O)CSc2n[nH]c(C)c2[N+](=O)[O-])cc1C,-4.4,18.6*,1.5,3.8,2.3,0.4
CCC(OC(=O)c1nsc(Cl)c1Cl)C(=O)NCCc1ccccc1 (stereo not given),24.8*,-2.2,-4.4,4.0,5.6,1.4
CCc1ccc(NC(=O)CSc2nnc(-c3n[nH]c4ccccc34)n2-c2ccccc2)cc1,-1.4,22.8*,1.9,-11.2,0.7,3.0
COCCCNC(=S)NN=Cc1ccc(O)cc1O,.,.,.,.,.,1.4
SMILES,pPAFAH inh,GRIN3A LBD mod,PAFAH2 FP inh,PAFAH1B3 FP inh,PAFAH1B2 FP inh,UCH37 DUB inh
COc1ccc(-c2cn[nH]c2-c2ccc(OCc3ccccc3)cc2O)cc1OC,8.9,0.4,3.1,6.0,0.7,3.1
CCOC(=O)c1ccc2c(c1)n(CC)c(/C=C/N(C)c1ccccc1)[n+]2CC,2.2,1.6,-5.0,16.7,-2.5,23.5*
Cc1ccc(C)c(OCCn2cc(C(=O)O)c3ccccc32)c1,3.4,0.8,.,.,.,0.2
C=CC[C@@H](CC(=O)NCCO)C(=O)N[C@@H](COC(=O)[C@@H](CC=C)CC(=O)OC(C)(C)C)Cc1c[nH]c2ccccc12,6.7,-0.8,5.7,9.7,9.2,22.9*
COc1ccccc1CNc1nc(=S)[nH]c2cc(OC)c(OC)cc12,5.5,0.3,7.2,2.2,2.2,5.3
COc1ccc(C)cc1NC(=O)C1CCCCC1C(=O)O (stereo not given),-5.3,-0.6,-15.1,0.4,-6.0,5.4
O=C(NC(=S)N1CCN(c2ccc(C(F)(F)F)cc2[N+](=O)[O-])CC1)c1cccs1,33.8*,-4.8,4.2,-2.6,1.7,5.7
CC(=O)c1cccc(NC(=S)NCCc2ccc(Cl)cc2)c1,-4.8,14.8*,-4.3,7.2,15.3,1.4
CCOC(=O)C(=NNc1ccccc1Cl)N(C)C1CCS(=O)(=O)C1 (stereo not given),.,.,.,.,.,10.0
CCCCCCCCCC[N+](C)(C)CC/C=C1/c2ccccc2Sc2ccc(Cl)cc21,19.9,22.2*,-5.6,8.3,1.6,.
O=C(NNc1cc(Br)c(O)c(Br)c1)c1ccccc1,12.3,-2.5,51.7*,-0.7,9.1,3.8
COc1ccc(-c2c(C)nn3c(-c4ccccc4)cc(C)nc23)cc1,0.9,15.3*,1.6,-7.0,-0.1,-1.2
Fc1cccc(F)c1C=NNC(=S)Nc1cccnc1,.,.,.,.,.,2.4
O=C(CSc1nc2ccccc2o1)Nc1nc(-c2ccccc2)cs1,-8.2,12.1*,-33.3,13.3,-1.5,3.5
CCC(Oc1ccccc1)C(=O)Nc1ccc(S(=O)(=O)Nc2cnc3ccccc3n2)cc1 (stereo not given),1.3,-7.2,-8.0,5.6,-2.6,-3.1
O=C(CSc1n[nH]c(-c2ccco2)n1)Nc1ccc(Br)cc1,3.1,13.5*,6.3,3.0,0.6,.
CCc1nnc(NS(=O)(=O)c2ccc(N=Cc3c(C)[nH]n(-c4ccc(Cl)cc4)c3=O)cc2)s1,5.8,12.6*,2.8,0.7,5.0,3.8
O=C(NCC1COc2ccccc2O1)C1CCN(S(=O)(=O)c2ccc(Cl)cc2)CC1 (stereo not given),4.3,2.5,-3.7,1.6,29.1*,0.6
CC(CC(=O)Nc1ccccc1[N+](=O)[O-])=NNC(=O)COc1ccccc1C,.,.,.,.,.,2.5
COc1ccc(C(=O)/C=C/Nc2cc(C)on2)c(OC)c1,2.3,30.9*,11.1,4.3,6.7,5.6
Cc1nn(CCc2nn[nH]n2)c2nc(-c3ccc(C4CCCCC4)cc3)cc(C(F)(F)F)c12,27.1*,-2.5,16.6,-6.5,0.0,-145.0
O=C(COC(=O)C1CC1)Nc1ncc(C(F)(F)F)cc1Cl,14.8,-3.7,13.4,-0.3,3.4,-3.9
Cc1ccccc1C=NNC(=O)c1ccc(Cn2cccn2)o1,.,.,.,.,.,3.0
Cc1ccc(CNC(=O)Cn2nnc(C(=O)Nc3cc(C)ccc3C)c2N)cc1,0.9,14.8*,-6.5,-0.1,1.7,3.0
